The target in series [1] is T1, Indoleamine 2,3-dioxygenase 1 (Homo sapiens, UniProt P14902). Briefly: Inhibition of human IDO1 expressed in Escherichia coli at 10 uM using L-tryptophan as substrate after 1 hr by UV absorption analysis. A digest of the protocol: (§1)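 N-terminal human IDO1 or TDO was expressed in E. coli and Ni affinity-purified. Enzyme (100 nM) was incubated with compounds for 1 h at room temperature in Ca/Mg-free potassium phosphate buffer with […], 40 mM ascorbate, 200 µg/ml catalase and 20 µM methylene blue. Stop: 30% TCA, 65°C 15 min. Kynurenine read with DMAB at 480 nm against a standard curve. Triplicate, mean ± SD.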
Target sequence in this assay (P14902 whole entry, looked up): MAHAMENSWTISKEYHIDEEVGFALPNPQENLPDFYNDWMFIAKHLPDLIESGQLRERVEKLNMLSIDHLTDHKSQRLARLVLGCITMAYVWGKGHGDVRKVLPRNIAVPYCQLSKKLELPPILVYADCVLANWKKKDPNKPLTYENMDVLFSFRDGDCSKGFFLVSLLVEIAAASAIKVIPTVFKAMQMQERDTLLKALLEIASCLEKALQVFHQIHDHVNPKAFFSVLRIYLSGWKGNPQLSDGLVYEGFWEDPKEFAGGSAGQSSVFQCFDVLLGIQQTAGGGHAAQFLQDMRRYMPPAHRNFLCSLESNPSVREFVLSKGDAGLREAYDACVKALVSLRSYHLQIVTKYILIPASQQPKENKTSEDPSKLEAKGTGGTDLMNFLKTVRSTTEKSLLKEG

Series [2] addresses T2, Tryptophan 2,3-dioxygenase (Homo sapiens, UniProt P48775). Briefly: Inhibition of human TDO expressed in Escherichia coli at 10 uM using L-tryptophan as substrate after 1 hr by UV absorption analysis. A digest of the protocol:
as §1
Target sequence in this assay (P48775 whole entry, looked up): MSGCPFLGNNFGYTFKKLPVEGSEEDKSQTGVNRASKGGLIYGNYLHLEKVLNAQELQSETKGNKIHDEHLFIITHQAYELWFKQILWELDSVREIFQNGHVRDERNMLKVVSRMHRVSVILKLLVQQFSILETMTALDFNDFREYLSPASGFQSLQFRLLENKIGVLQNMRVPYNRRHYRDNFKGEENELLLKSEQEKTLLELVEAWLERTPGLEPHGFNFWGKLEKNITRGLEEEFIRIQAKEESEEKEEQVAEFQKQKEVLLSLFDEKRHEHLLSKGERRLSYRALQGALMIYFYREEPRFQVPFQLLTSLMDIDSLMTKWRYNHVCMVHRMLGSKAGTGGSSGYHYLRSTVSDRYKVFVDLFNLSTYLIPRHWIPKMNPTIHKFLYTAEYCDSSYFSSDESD

Series [3] has as its target T2, Tryptophan 2,3-dioxygenase. Briefly: Inhibition of TDO (unknown origin).
Target sequence in this assay (P48775 whole entry): as the sequence (P48775 whole entry, looked up) above
The target in series [4] is T1, Indoleamine 2,3-dioxygenase 1. Kind of series: Inhibition of IDO1 in IFN-gamma-induced human HeLa cells assessed as reduction in L-kynurenine level after 24 hrs. It counts as cell-based. A digest of the protocol:
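HeLa cells were plated for 24 h, then given IFNγ (50 ng/mL) plus inhibitors for 24 h; vehicle was 0.5% DMSO. Medium was mixed with 30% TCA and centrifuged. Supernatant kynurenine was reacted with 2% p-DMAB in acetic acid, read at 480 nm and quantified against an L-kynurenine standard curve. Triplicate, mean ± SD.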

Series [5] deals with HeLa. Kind of series: Effect on IFN-gamma-induced IDO1 expression in human HeLa cells at 10 to 50 uM by Western blot analysis. It counts as functional, cell-based. A digest of the protocol:
(§2)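 HeLa cells were pretreated for 2 h with inhibitors (10, 20, 50 µM) or a JAK inhibitor (1 µM), then given IFNγ 50 ng/mL for 24 h; 0.5% DMSO served as negative control. RIPA lysates with equal protein were run on 10% SDS-PAGE and blotted to nitrocellulose. Probes: rabbit anti-IDO1 (1:1000) and anti-GAPDH (1:4000) overnight at 4°C; HRP anti-rabbit 90 min.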

Series [6] concerns HeLa. Briefly: Reduction in IFN-gamma-induced IDO1 expression in human HeLa cells by Western blot analysis. It counts as functional, cell-based. A digest of the protocol:
as §2
On the technique in general: Immunoblotting shows a protein as a band on a membrane.

The target in series [7] is T2, Tryptophan 2,3-dioxygenase. Briefly: Inhibition of human TDO expressed in human A172 assessed as reduction in kynurenine formation using L-tryptophan as substrate after 24 hrs. Put shortly: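 A172 cells, which express TDO highly, were plated at 2 × 10^4 cells/well overnight. Cells were then exposed to compounds with L-Trp (20 µg/ml) for 24 h. Medium was treated with 30% TCA at 65°C for 30 min and centrifuged. Kynurenine was measured with 2% p-DMAB at 480 nm against an L-kynurenine standard curve.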

The test system of series [8] is CT26. Briefly: Antitumor activity against mouse CT26 cells transplanted in Balb/c mouse assessed as tumor growth inhibition at 80 mg/kg/day, po administered for 18 consecutive days relative to control. As to conditions: read-out: TGI. The format is functional. Put shortly: (§3)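 CT26 cells (100 µL of 1 × 10^7 cells/mL suspension) were injected s.c. into Balb/c mice. After 4 days, mice were randomized, 6 per group, and dosed orally once daily at 20, 40 or 80 mg/kg/day. Vehicle was 5% DMSO, 20% PEG400 and 75% deionized water. Tumors were measured by caliper every 3 days; volume = a × b²/2.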

The subject of series [9] is CT26. Kind of series: Antitumor activity against mouse CT26 cells transplanted in Balb/c mouse assessed as tumor growth inhibition at 40 mg/kg/day, po administered for 18 consecutive days relative to control. It counts as functional. The note with it: read-out: TGI. Put shortly: as §3
Series [10] relates to CT26. Kind of series: Antitumor activity against mouse CT26 cells transplanted in Balb/c mouse assessed as tumor growth inhibition at 20 mg/kg/day, po administered for 18 consecutive days relative to control. As to conditions: read-out: TGI. The format is functional. Put shortly:
as §3

Series [11] has as its target T1, Indoleamine 2,3-dioxygenase 1. Briefly: Inhibition of human IDO1 expressed in Escherichia coli using L-tryptophan as substrate after 1 hr by UV absorption analysis. A digest of the protocol:
as §1
Target sequence in this assay (P14902 whole entry): as the sequence (P14902 whole entry, looked up) above

Series [12] deals with T2, Tryptophan 2,3-dioxygenase. Briefly: Inhibition of human TDO expressed in Escherichia coli at using L-tryptophan as substrate after 1 hr by UV absorption analysis. A digest of the protocol: as §1
Target sequence in this assay (P48775 whole entry): as the sequence (P48775 whole entry, looked up) above
Series [13] deals with HeLa. Kind of series: Reduction in IFN-gamma-induced GAPDH expression in human HeLa cells by Western blot analysis. It counts as ADME, cell-based. Put shortly: as §2

The source made the active and inactive calls. The rule behind the calls is not given here.

With `O=C1CCCC(Nc2cccc(CNc3cc(Br)cc4[nH]ncc34)c2)C1` (stereo not drawn), the inhibition (in general, the relative decrease from the control value, in per cent) was determined as 52% in series [1] and 46% in series [2].

Consider `CC(=O)Nc1ccc(CNc2cc(Br)cc3[nH]ncc23)cc1`, for which, in [1], the inhibition came to 48%. In addition, the inhibition entry in [2] is “inactive”.

`Nc1cc(CNc2cc(Br)cc3[nH]ncc23)ccc1O` gave an inhibition in [1] of 32%. Besides, the inhibition result in series [2] was “inactive”.

Take `Brc1cc(NCc2ccncc2)c2cn[nH]c2c1`: the results for the inhibition in series [1] and in series [2] were 54% and 55%, respectively.

Consider `Oc1cccc(CNc2cc(Br)cc3[nH]ncc23)c1`, for which the inhibition amounted to 45% in series [1] and 55% in [2].

With `OCc1ccc(CNc2cc(Br)cc3[nH]ncc23)cc1`, the inhibition in [1] was 45%; in series [2] it was 56%.

Take `CC(C)Nc1cc(Br)cc2[nH]ncc12`: in [1], the inhibition was 47%. For the same molecule, the inhibition entry in [2] is “inactive”.

`ONc1cccc(CNc2cc(Br)cc3[nH]ncc23)c1` yielded an inhibition in series [1] of 53%. Besides, in series [2], the inhibition result is “inactive”.

On to `OC1CCCC(Nc2cccc(CNc3cc(Br)cc4[nH]ncc34)c2)C1` (stereo not drawn), for which the inhibition in series [1] is 52%; in [2], 50%.

As to `Nc1ccc2ccccc2c1CNc1cc(Br)cc2[nH]ncc12`, in [1], the inhibition was found to be 15%. Also, in series [2], the inhibition entry was “inactive”.

`Nc1ccc(CCNc2cc(Br)cc3[nH]ncc23)cc1` registered an inhibition in series [1] of 2%. In addition, the inhibition result in series [2] is “inactive”.

Molecule `Oc1ccc(CNc2cc(Br)cc3[nH]ncc23)cc1O` returned an inhibition in series [1] of 50%. For the same molecule, in [2], the inhibition result is “inactive”.

As to `FC(F)(F)c1cccc(CNc2cc(Br)cc3[nH]ncc23)c1`, the values for the inhibition in series [1] and in series [2] were 16% and 56%, respectively.

`Oc1ccc(CNc2cc(Br)cc3[nH]ncc23)c(F)c1` displayed an inhibition in series [1] of 69%. The inhibition result in [2] was “inactive”.

On to `Nc1ccccc1CNc1cc(Br)cc2[nH]ncc12`, for which, in series [1], the inhibition amounted to 36%. Also, the inhibition entry in series [2] is “inactive”.

For `Brc1cc(NCc2cccs2)c2cn[nH]c2c1`, the inhibition in [1] stood at 54%; in [2] it was 53%.

In the case of `CC(Nc1cc(Br)cc2[nH]ncc12)c1ccc([N+](=O)[O-])cc1` (stereo not drawn), the results for the inhibition in [1] and in series [2] were 17% and 56%, respectively.

Turning to `Cc1cc(O)ccc1CNc1cc(Br)cc2[nH]ncc12`, the inhibition in series [1] amounted to 60%; in series [2] it was 19%.

With `Oc1ccc(CNc2cc(Br)cc3[nH]ncc23)cc1F`, the inhibition was found to be 52% in series [1] and 26% in series [2].

For `CN1CCN(C(=O)c2ccc(Cn3nnc4c3C(=O)c3ccccc3C4=O)cc2)CC1`, in [3], the IC50 (usually the concentration at which inhibition is half-maximal) stood at 0.03 µM.

Turning to `CCOC(=O)CNc1cccc(CNc2cc(Br)cc3[nH]ncc23)c1`, in series [1], the inhibition came to 29%. Further, the inhibition result in series [2] was “inactive”.

Consider `Brc1cc(NCc2ccco2)c2cn[nH]c2c1`, for which the figures for the inhibition in series [1] and in [2] were 29% and 64%, respectively.

For `Oc1ccc(CNc2cc(Br)cc3[nH]ncc23)cc1Cl`, the inhibition in series [1] was found to be 60%; in series [2], 19%.

For `ONc1ccc(CNc2cc(Br)cc3[nH]ncc23)cc1`, the inhibition entry in series [1] is “inactive”. This molecule also gave an inhibition in [2] of 6%.

For the molecule `Oc1ccc(CNc2cc(Br)cc3[nH]ncc23)cc1`, the inhibition entry in series [2] and in series [4] was “inactive” each time. Also, in the series with HeLa [5], the outcome was inactive.

As for `Brc1cc(NCc2cnc[nH]2)c2cn[nH]c2c1`, the inhibition in series [1] was 16%; in [2] it was 54%.

Consider `O=C(O)CNc1cccc(CNc2cc(Br)cc3[nH]ncc23)c1`, for which the inhibition in series [1] is 57%. Besides, the inhibition entry in series [2] is “inactive”.

Turning to `Nc1cccc(CNc2cc(Br)cc3[nH]ncc23)c1`, the inhibition in series [1] is 31%. The inhibition result in [2] is “inactive”.

For `Cc1cc(CNc2cc(Br)cc3[nH]ncc23)ccc1O`, the inhibition in series [1] turned out to be 28%; in series [2], 30%.

`Oc1ccc(CNc2cc(Br)cc3[nH]ncc23)c(O)c1`: the inhibition in series [1] turned out to be 40%. For the same molecule, the inhibition entry in [2] is “inactive”.

For the molecule `Nc1nc(CNc2cc(Br)cc3[nH]ncc23)cs1`, the inhibition result in series [1] was “inactive”. This molecule also came in with an inhibition in series [2] of 73%.

As to `NS(=O)(=O)c1ccc(CNc2cc(Br)cc3[nH]ncc23)cc1`, the inhibition turned out to be 20% in series [1] and 75% in [2].

Consider `Brc1cc(NCc2cccc3nonc23)c2cn[nH]c2c1`, for which the inhibition in [1] was 91%; in [2], 85%; in [4], “Dose-dependent effect”; in [7] it was “Dose-dependent effect”. For the same molecule, the IC50 in [4] stood at 1.37 µM; in series [7], 7.54 µM; in [11] it was 0.74 µM; in [12], 2.94 µM. Also, the Activity result in the series on HeLa [6] is “Dose-dependent effect”; in the series on HeLa [13], “Toxic”. Also, in the series on CT26 [8], the inhibition in vivo at 80 mg/kg/day was 47.3%. Moreover, the inhibition in vivo at 40 mg/kg/day in the series with CT26 [9] came out at 38.1%. For the same molecule, the inhibition in vivo at 20 mg/kg/day in the series on CT26 [10] was 21.7%.

As to `Nc1ccc(CNc2cc(Br)cc3[nH]ncc23)cc1`, the inhibition in series [1] worked out at 3%; in series [2] it was 24%.

On to `NS(=O)(=O)NCCNc1nonc1/C(=N/O)Nc1ccc(F)c(Br)c1` [EPACADOSTAT], for which the inhibition in vivo at 20 mg/kg/day in the series on CT26 [10] stood at 39.2%.

As to `N#Cc1ccc(CNc2cc(Br)cc3[nH]ncc23)cc1`, the values for the inhibition in series [1] and in series [2] were 70% and 73%, respectively.

Take `Nc1ccccc1CC(=O)Nc1ccc(CCNc2cc(Br)cc3[nH]ncc23)cc1`: the inhibition was 3% in series [1] and 29% in series [2].

Consider `Brc1cc(NCc2ccc3c(c2)OCO3)c2cn[nH]c2c1`, for which the inhibition in [1] is 68%; in series [2], 62%.

Take `Brc1cc(NCc2cccc3sccc23)c2cn[nH]c2c1`: the inhibition in series [1] stood at 3%; in series [2] it was 56%.

In series [3], `O=C1c2ccccc2-n2c1nc1ccccc1c2=O` [TRYPTANTHRIN] came in with an IC50 of 0.9 µM.

As for `O=C(Nc1ccc(CCNc2cc(Br)cc3[nH]ncc23)cc1)NC1CCOCC1`, in series [1], the inhibition result is “inactive”. The molecule further registered an inhibition in series [2] of 20%.

For the molecule `CC(Nc1cc(Br)cc2[nH]ncc12)c1ccccc1` (stereo not drawn), the inhibition in [1] is 14%. For the same molecule, the inhibition result in series [2] is “inactive”.
